The values below come from paper PMC3580954 (Biopolymers, 2013).

One assay concerns the target T1, wt hPrRP receptor (Homo sapiens, UniProt P49683).
T1 sequence (P49683 1-370): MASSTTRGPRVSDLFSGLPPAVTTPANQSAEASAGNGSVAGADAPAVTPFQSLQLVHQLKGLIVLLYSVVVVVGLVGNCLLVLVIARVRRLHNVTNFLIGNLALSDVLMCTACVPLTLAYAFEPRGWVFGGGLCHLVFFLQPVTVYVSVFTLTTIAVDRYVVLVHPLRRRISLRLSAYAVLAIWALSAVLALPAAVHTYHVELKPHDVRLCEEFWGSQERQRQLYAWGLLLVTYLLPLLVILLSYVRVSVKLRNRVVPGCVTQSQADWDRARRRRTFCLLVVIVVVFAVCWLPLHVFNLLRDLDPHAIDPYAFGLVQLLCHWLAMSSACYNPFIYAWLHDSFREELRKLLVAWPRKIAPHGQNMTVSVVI
As to the kind of experiment: Signal transduction. It counts as cell-based. The conditions noted are these: SD. The method, boiled down: (§1)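 COS-7 cells were transiently transfected with 0.4 µg plasmid of human PrRP receptor or its site-directed mutant, C-terminally fused to EYFP. One day after transfection and 16 h before stimulation, cells were labelled with 2 µCi/mL [³H]myo-inositol. They were then stimulated with increasing peptide concentrations for 1 h at 37°C in DMEM with 10 mM LiCl, and lysed in 0.1 M NaOH. IP was separated by anion exchange and counted by scintillation. EC50 came from concentration-response curves; runs were in duplicate, repeated ≥2 times.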

The next assay has as its target T2, wt PrRP receptor (Homo sapiens, UniProt P49683).
T2 sequence (P49683 1-370): T1 sequence (P49683 1-370)
Description: Radioligand displacement. It counts as binding. The method, boiled down:
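COS-7 cells (1.5 × 10⁶ seeded) were transiently transfected at 60–70% confluency with 4 µg of EYFP-fused human PrRP receptor DNA. About 24 h later, competition binding was run on intact cells against 1 nM N[propionyl³H]hPrRP20. IC50 came from a one-site competition fit, with triplicates.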

Another assay deals with T3, Y^2.64A PrRP receptor (Homo sapiens, UniProt P49683, Y120A).
T3 sequence (P49683 1-370 Y120A): T1 sequence (P49683 1-370) with Y120A
As to the kind of experiment: IP accumulation assay, Y^2.64A receptor mutant. It counts as cell-based. The conditions noted are these: SD. The procedure, abridged:
as §1

The target of a further assay is T4, W^2.71A PrRP receptor (Homo sapiens, UniProt P49683, W127A).
T4 sequence (P49683 1-370 W127A): T1 sequence (P49683 1-370) with W127A
As to the kind of experiment: IP accumulation assay, W^2.71A receptor mutant. The format is cell-based. The conditions noted are these: SD. The method, boiled down: as §1

Assay [1] concerns the target T5, PrRP receptor (GPR10) (Homo sapiens, UniProt P49683).
T5 chain: T1 sequence (P49683 1-370)
Description: radioligand displacement on transfected COS-7 cells.

Assay [2] has as its target T5, PrRP receptor (GPR10). Description: radioligand binding on transfected COS-7 cells.

Where a chain is given by its changes, count along the chain named. Like-named read-outs stand apart in the source and are kept apart here. Residues, ends and D or L forms follow the SMILES beside them. No end group written: not given here.

Regarding `CC[C@H](C)[C@H](NC(=O)CNC(=O)[C@H](CCCNC(=N)N)NC(=O)[C@H](CO)NC(=O)[C@H](C)NC(=O)[C@H](Cc1ccc(O)cc1)NC(=O)[C@H](Cc1c[nH]c2ccccc12)NC(=O)[C@H](C)NC(=O)[C@@H]1CCCN1C(=O)[C@H](CC(N)=O)NC(=O)[C@@H](NC(=O)[C@H](CC(=O)O)NC(=O)[C@@H]1CCCN1C(=O)[C@@H](N)[C@@H](C)O)[C@@H](C)CC)C(=O)N[C@@H](C)C(=O)N1CCC[C@H]1C(=O)N[C@H](C(=O)NCC(=O)N[C@@H](CCCNC(=N)N)C(=O)N[C@@H](Cc1ccccc1)C(N)=O)C(C)C` [A^15PrRP20] (H-TPDINPAWYASRGIAPVGRF-NH2), the EC50 on wt hPrRP receptor worked out at 49 ± 12 nM. This molecule also returned an IC50 on wt PrRP receptor (SD) of 882 ± 376 nM.
Take `CC[C@H](C)[C@H](NC(=O)CNC(=O)[C@H](CCCNC(=N)N)NC(=O)[C@H](CO)NC(=O)[C@H](C)NC(=O)[C@H](Cc1ccc(O)cc1)NC(=O)[C@H](Cc1c[nH]c2ccccc12)NC(=O)[C@H](C)NC(=O)[C@@H]1CCCN1C(=O)[C@H](CC(N)=O)NC(=O)[C@@H](NC(=O)[C@H](CC(=O)O)NC(=O)[C@@H]1CCCN1C(=O)[C@@H](N)[C@@H](C)O)[C@@H](C)CC)C(=O)N[C@@H](CCCNC(=N)N)C(=O)N1CCC[C@H]1C(=O)N[C@H](C(=O)NCC(=O)N[C@@H](C)C(=O)N[C@@H](Cc1ccccc1)C(N)=O)C(C)C` [A^19PrRP20] (H-TPDINPAWYASRGIRPVGAF-NH2): at wt hPrRP receptor, the EC50 was determined as 1200 ± 231 nM. This molecule showed a concentration for half-maximal inhibition (IC50) at wt PrRP receptor above 10000 nM.
For the molecule `CC[C@H](C)[C@H](NC(=O)CNC(=O)[C@H](CCCNC(=N)N)NC(=O)[C@H](CO)NC(=O)[C@H](C)NC(=O)[C@H](Cc1ccc(O)cc1)NC(=O)[C@H](Cc1c[nH]c2ccccc12)NC(=O)[C@H](C)NC(=O)[C@@H]1CCCN1C(=O)[C@H](CC(N)=O)NC(=O)[C@@H](NC(=O)[C@H](CC(=O)O)NC(=O)[C@@H]1CCCN1C(=O)[C@@H](N)[C@@H](C)O)[C@@H](C)CC)C(=O)N[C@@H](CCCNC(=N)N)C(=O)N1CCC[C@H]1C(=O)N[C@H](C(=O)NCC(=O)N[C@@H](CCCNC(=N)N)C(=O)N[C@@H](C)C(N)=O)C(C)C` [A^20PrRP20] (H-TPDINPAWYASRGIRPVGRA-NH2), on wt hPrRP receptor, the response was half-maximal at 20 ± 5 nM (EC50). The molecule also showed an IC50 at wt PrRP receptor (SD) of 870 ± 288 nM.
In the case of `CC[C@H](C)[C@H](N)C(=O)N[C@@H](CC(N)=O)C(=O)N1CCC[C@H]1C(=O)N[C@@H](C)C(=O)N[C@@H](Cc1c[nH]c2ccccc12)C(=O)N[C@@H](Cc1ccc(O)cc1)C(=O)N[C@@H](C)C(=O)N[C@@H](CO)C(=O)N[C@@H](CCCNC(=N)N)C(=O)NCC(=O)N[C@H](C(=O)N[C@@H](CCCNC(=N)N)C(=O)N1CCC[C@H]1C(=O)N[C@H](C(=O)NCC(=O)N[C@@H](CCCNC(=N)N)C(=O)N[C@@H](Cc1ccccc1)C(N)=O)C(C)C)[C@@H](C)CC` [PrRP4-20] (H-INPAWYASRGIRPVGRF-NH2), at wt hPrRP receptor, the EC50 turned out to be 1 ± 0.2 nM.
With `CC[C@H](C)[C@H](NC(=O)CNC(=O)[C@H](CCCNC(=N)N)NC(=O)[C@H](CO)NC(=O)[C@H](C)NC(=O)[C@H](Cc1ccc(O)cc1)NC(=O)[C@@H](N)Cc1c[nH]c2ccccc12)C(=O)N[C@@H](CCCNC(=N)N)C(=O)N1CCC[C@H]1C(=O)N[C@H](C(=O)NCC(=O)N[C@@H](CCCNC(=N)N)C(=O)N[C@@H](Cc1ccccc1)C(N)=O)C(C)C` [PrRP8-20] (H-WYASRGIRPVGRF-NH2), the EC50 at Y^2.64A PrRP receptor amounted to 434 ± 96 nM; at W^2.71A PrRP receptor, 2120 ± 390 nM; on wt hPrRP receptor, 2.3 ± 0.5 nM.
As to `CC[C@H](C)[C@H](N)C(=O)N[C@@H](CCCNC(=N)N)C(=O)N1CCC[C@H]1C(=O)N[C@H](C(=O)NCC(=O)N[C@@H](CCCNC(=N)N)C(=O)N[C@@H](Cc1ccccc1)C(N)=O)C(C)C` [PrRP14-20] (H-IRPVGRF-NH2), at wt hPrRP receptor, the EC50 was determined as 14 ± 2 nM.
On to TPDINPAWYASRGIRPVGRF-NH2, for which the IC50 with PrRP receptor (GPR10) [1] turned out to be 4.1 nM. In other words, the single-digit nanomolar range.
Regarding WYASRGIRPVGRF-NH2 [PrRP8-20], in the assay with PrRP receptor (GPR10) [1], the IC50 came to 7 nM. Against the preceding molecule, the IC50 is about 1.7-fold higher.
As to {(3H)propionyl}-TPDINPAWYASRGIRPVGRF-NH2, the affinity with PrRP receptor (GPR10) [2], expressed as Kd, was 0.58 nM. In other words, the sub-nanomolar range.
With INPAWYASRGIRPVGRF-NH2 [PrRP4-20], the IC50 with PrRP receptor (GPR10) [1] is 1.2 nM.
On the same count and under the same terms, under IRPVGRF-NH2 [PrRP14-20] stands 430 nM.
